The species entered for assay [1] is Cavia porcellus. The assay can be described thus: In vitro bronchodilator activity in isolated guinea pig tracheal spiral preparation. The class given is functional. The conditions noted are these: Trachea. The essentials: (§1)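 Guinea pig tracheal spiral held under 1.0 g tension, equilibrated 90–120 min to maximal spontaneous tonus. One drug concentration per spiral, ≥3 trials per concentration. Relaxation was expressed as % of that produced by papaverine (10 µg/mL) in the same tissue. Concentrations are bath values in µg/mL; the 50%-relaxation concentration was obtained by regression.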

The subject of assay [2] is Rattus norvegicus. The assay can be described thus: Antiallergic activity was evaluated by passive cutaneous anaphylaxis test in egg albumin sensitized male Harlan-Sprague-Dawley rats when administered perorally. The conditions noted are these: po. In kind it is functional. The method, boiled down:
(§2)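 Donor rats got egg albumin im (1 mg/rat) plus killed B. pertussis vaccine ip (2 × 10¹⁰ organisms/rat) and were bled 10–12 days later for IgE-rich antiserum. Recipient rats (100–150 g) were sensitized intradermally with 0.1 mL of 1:2.5 and 1:10 antiserum dilutions.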

For assay [3], the system named is Rattus norvegicus. The assay can be described thus: Antiallergic activity was evaluated by inhibition of allergen-induced bronchospasm in male Harlan-Wistar rats when administered intraduodenally 15 min prior to antigen challenge. In kind it is functional. The conditions noted are these: intraduodenal.
For assay [4], the system named is Rattus norvegicus. The assay can be described thus: In vivo bronchodilator activity in methacholine (intravenous) induced bronchospasm in male Harlan-Sprague-Dawley rats when administered intraduodenally. The class given is functional.
Assay [5] deals with Rattus norvegicus. Description: In vivo bronchodilator activity in methacholine (intravenous) induced bronchospasm in male Harlan-Sprague-Dawley rats when administered intraduodenally; statistically significant inhibition of < 50% at thr stated dose. In kind it is functional.
Assay [6] relates to Rattus norvegicus. Description: Antiallergic activity by passive cutaneous anaphylaxis test in ovalbumin sensitized male Harlan-Sprague-Dawley rats at 25 mg/kg oral dose (inactive). In kind it is functional, organism-based. The arrangement: dose 25 mg/kg. The method, boiled down: as §2
The species entered for assay [7] is Cavia porcellus. The assay can be described thus: Evaluation of in vitro bronchodilator activity in isolated guinea pig tracheal spiral preparation. The class given is functional. The conditions noted are these: Trachea. The essentials:
as §1

The subject of assay [8] is Rattus norvegicus. The assay can be described thus: Antiallergic activity by passive cutaneous anaphylaxis test in rats by intravenous administration. In kind it is functional. The essentials:
as §2

Assay [9] concerns Rattus norvegicus. Description: Antiallergic activity by passive cutaneous anaphylaxis test in rats by intraduodenal administration. In kind it is functional. The method, boiled down: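 Recipient male Harlan-Sprague-Dawley or Wistar rats (100–150 g) received 0.1 mL intradermal antiserum at 1:2.5 and 1:10. Donor antiserum came from rats given egg albumin 1 mg im plus killed B. pertussis 2 × 10¹⁰ ip, bled 10–12 days later. After 48 h, drug went intraduodenally under anesthesia, then iv egg albumin 25 mg/kg with Evans blue 25 mg/kg. Read-out was spot-diameter inhibition versus controls, ≥5 rats/dose; ED50 was estimated.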

Assay [10] has as its system Rattus norvegicus. Description: Percent inhibition of PCA reaction at 33 mg/kg oral dose after 24 hr r. In kind it is functional.
The species entered for assay [11] is Rattus norvegicus. Description: Antiallergic activity by passive cutaneous anaphylaxis test in vitro in rats. The class given is functional. The method, boiled down: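 Peritoneal mast cells were lavaged from male Harlan-Sprague-Dawley rats (200–300 g) with HBSS containing 0.1% albumin and 5 mM phosphate. Cells were sensitized with IgE antiserum plus heparin for 2 h at 37 °C, then challenged with egg albumin, drug added simultaneously. After 10 min, histamine was measured fluorimetrically; inhibition versus no-drug release, four trials per concentration.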

The subject of assay [12] is Rattus norvegicus. Description: In vivo bronchodilator effect on (intravenous) methacholine-induced bronchospasm in male Harlan-Sprague-Dawley rats at 10 mg/kg intraduodenal dose (inactive). The arrangement: dose 10 mg/kg. The class given is functional, organism-based.
Assay [13] concerns Rattus norvegicus. The assay can be described thus: Antiallergic activity by passive cutaneous anaphylaxis test in ovalbumin sensitized male Harlan-Sprague-Dawley rats administered orally. The class given is functional. The conditions noted are these: po. The essentials:
as §2

pIC50: −log10 of the molar value. Converted amounts (≈) assume the structure as drawn. The source made the active and inactive calls. The rule behind the calls is not given here.

`O=C1c2[nH]cnc2N(Cc2ccc(F)cc2)C2=NCCN12` gave an IC50 in the assay filed under Cavia porcellus [1] of 17.5 µg/mL (≈ 61.3 µM).

`O=C1c2[nH]cnc2N(Cc2cccc(Cl)c2)C2=NCCN12` came in with an IC50 in the assay listed under Cavia porcellus [1] of 12.5 µg/mL (≈ 41.4 µM).

As for `Cc1nc2c(n1C)C(=O)N1CCN=C1N2Cc1ccc(Cl)cc1`, in the assay listed under Cavia porcellus [1], the IC50 is 8.4 µg/mL (≈ 25.5 µM).

`CC1CN2C(=O)c3c(ncn3C)N(Cc3ccc(Cl)cc3)C2=N1` (configuration not stated): the ED50 in the assay on Rattus norvegicus [2] worked out at 28.9 mg/kg; in the assay on Rattus norvegicus [3], 3.4 mg/kg; in the assay with Rattus norvegicus [4], 1.1 mg/kg. Further, the IC50 in the assay listed under Cavia porcellus [1] is 2.3 µg/mL (≈ 6.97 µM).

In the case of `O=C1c2[nH]nnc2N(Cc2ccc(F)cc2)C2=NCCN12`, the IC50 in the assay filed under Cavia porcellus [1] was > 200 µg/mL. For the same molecule, the ED50 in the assay with Rattus norvegicus [5] is > 10 mg/kg.

Regarding `C[C@@H]1N=C2N(Cc3ccc(Cl)cc3)c3[nH]cnc3C(=O)N2[C@H]1C`, the ED50 in the assay on Rattus norvegicus [2] is 35.5 mg/kg; in the assay with Rattus norvegicus [3] it was 2.8 mg/kg; in the assay with Rattus norvegicus [4] it was 5 mg/kg. For the same molecule, half-maximal inhibition in the assay listed under Cavia porcellus [1] (IC50) was put at 1.1 µg/mL (≈ 3.34 µM).

As to `O=C1c2[nH]cnc2N(CCc2ccc(Cl)cc2)C2=NCCN12`, the ED50 entry with Rattus norvegicus [6] is “inactive”. In addition, in the assay filed under Cavia porcellus [1], the IC50 was determined as 53 µg/mL (≈ 168 µM).

With `CSc1nc2c([nH]1)N(Cc1ccc(Cl)cc1)C1=NCCN1C2=O`, the ED50 with Rattus norvegicus [4] is > 30 mg/kg. In the assay listed under Cavia porcellus [7], this molecule returned an IC50 of 13.7 µg/mL (≈ 39.4 µM).

On to `O=C1c2[nH]cnc2N(Cc2ccc(Cl)cc2)C2=NCCN12`, for which the ED50 with Rattus norvegicus [8] is 2.4 mg/kg; with Rattus norvegicus [9] it was 8.4 mg/kg; with Rattus norvegicus [3] it was 0.9 mg/kg. Further, the inhibition in vivo at 33 mg/kg with Rattus norvegicus [10] was found to be 11.5%. The same molecule showed a pIC50 in the assay listed under Rattus norvegicus [11] of 3.31. In addition, inhibition in the assay listed under Cavia porcellus [1] was half-maximal at 14 µg/mL (≈ 46.4 µM) (IC50).

`CSC1=C2N=CN=C2N(Cc2ccc(Cl)cc2)C2=NCCN21`: in the assay with Rattus norvegicus [4], the ED50 was > 30 mg/kg. In the assay filed under Cavia porcellus [7], this molecule registered an IC50 of 8.1 µg/mL (≈ 24.4 µM).

On to `Cc1nc2c([nH]1)N(Cc1ccc(Cl)cc1)C1=NC(C)(C)CN1C2=O`, for which the ED50 in the assay with Rattus norvegicus [2] came to 44.4 mg/kg; in the assay with Rattus norvegicus [3] it was 1.08 mg/kg; in the assay on Rattus norvegicus [4], 7.3 mg/kg. Inhibition in the assay filed under Cavia porcellus [1] was half-maximal at 1.7 µg/mL (≈ 4.94 µM) (IC50).

Regarding `CC(C)CN1C2=NCCN2C(=O)c2[nH]c(C(C)C)nc21`, the ED50 in the assay with Rattus norvegicus [2] amounted to 15.3 mg/kg; with Rattus norvegicus [4] it was 9.5 mg/kg. In addition, in the assay listed under Cavia porcellus [1], the IC50 worked out at 11.5 µg/mL (≈ 41.8 µM).

`CCc1nc2c([nH]1)N(Cc1ccc(Cl)cc1)C1=NCCN1C2=O` returned an IC50 in the assay filed under Cavia porcellus [1] of 13 µg/mL (≈ 39.4 µM). The ED50 in the assay with Rattus norvegicus [5] was > 10 mg/kg.

`N=C1c2[nH]cnc2N(Cc2ccc(Cl)cc2)C2=NCCN12` showed an IC50 in the assay listed under Cavia porcellus [1] of 19.8 µg/mL (≈ 65.8 µM). The ED50 with Rattus norvegicus [5] was > 30 mg/kg.

In the assay listed under Cavia porcellus [1], `S=C1c2[nH]cnc2N(Cc2ccc(Cl)cc2)C2=NCCN12` showed an IC50 of 5.1 µg/mL (≈ 16 µM). In the assay on Rattus norvegicus [5], the 50% effective dose (ED50) is > 30 mg/kg.

Turning to `CCCCCCCCN1C2=NCCN2C(=O)c2[nH]cnc21`, inhibition in the assay filed under Cavia porcellus [7] was half-maximal at 24.5 µg/mL (≈ 84.7 µM) (IC50).

As to `O=C1c2[nH]c(Br)nc2N(Cc2ccc(Cl)cc2)C2=NCCN12`, the midpoint of inhibition in the assay filed under Cavia porcellus [7], the IC50, lay at 54 µg/mL (≈ 142 µM).

`Cc1nc2c(n1C)C(=O)N1CCN=C1N2CC(C)C`: inhibition in the assay listed under Cavia porcellus [1] was half-maximal at 36.6 µg/mL (≈ 140 µM) (IC50).

Take `Cn1c(Br)nc2c1C(=O)N1CCN=C1N2Cc1ccc(Cl)cc1`: the ED50 entry with Rattus norvegicus [12] is “inactive”. This molecule showed an IC50 in the assay filed under Cavia porcellus [7] of 3.9 µg/mL (≈ 9.88 µM).

Consider `CC1(C)CN2C(=O)c3[nH]cnc3N(Cc3ccc(Cl)cc3)C2=N1`, for which the values for the ED50 in the assay with Rattus norvegicus [13] and in the assay on Rattus norvegicus [3] were 35.3 mg/kg and 3 mg/kg, respectively. The half-maximal inhibitory concentration (IC50) in the assay filed under Cavia porcellus [1] stood at 14.3 µg/mL (≈ 43.4 µM).

In turn, `CCc1nc2c([nH]1)N(CC(C)C)C1=NCCN1C2=O` displayed an IC50 in the assay listed under Cavia porcellus [1] of 16.7 µg/mL (≈ 63.9 µM).

What is called IC50 is the midpoint of a concentration-inhibition curve. A higher IC50 goes with a need for much substance. In general, ED50 refers to the dose that gives a 50% effect, or the effect in half of the subjects. A word on the inhibition in vivo: it is the relative decrease from the control value, in per cent. Read a low inhibition in vivo as a response near the control. One may read the pIC50 as the negative decadic logarithm of the IC50, by convention in mol/L. A high value points to a small IC50.

For the origin of these results see ChEMBL document CHEMBL1121553, “Substituted 6,7-dihydroimidazo[1,2-a]purin-9(4H)-ones” (J Med Chem, 1980).
